Compound activity as filed in PubChem BioAssay.
Tb MetRS inh: T. brucei MetRS inhibitors, primary screen, biochemical, luminescence | AID 624268, 2012 | 0.4% of 360,000 active | inhibition, % at 11.9 µM | purified T. brucei MetRS, ATP depletion, Kinase-Glo luminescence | methionyl-tRNA synthetase (Trypanosoma brucei brucei);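 active means inhibition above a per-plate cutoff of the control wells' mean inhibition plus 3 SD, cut at about 5.5% in these data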;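 further: 0% = DMSO wells median and 100% = median of wells with control inhibitor compound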
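technique = Kinase-Glo luminescence, ATP depletion format | system = purified MetRS (methionyl-tRNA synthetase) enzyme from Trypanosoma brucei | timing = 15 min preincubation, 2 h reaction, all 25 °C | evaluation = percent inhibition versus plate control medians | dosing = single dose, 11.9 µM final nominal, 0.9% final DMSO | also added = substrates ATP, L-methionine and bulk Escherichia coli tRNA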
aDG glyco up: activators of alpha-DG glycosylation, primary screen, uHTS, Pro5-aDG cells, AlphaScreen; alpha-DG glycosylation AlphaScreen (IIH6); 0% Pro5, 100% B10-LARGE cell signal; activation, % at 10 µM; 0.22% of 360,000 active; AID 624168, 2012;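 active means activation of at least 8% versus controls, or a plate z-score of at least 8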;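 further: Pro5 are CHO cells carrying HIG-tagged alpha-DG that lacks glycosylation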
MC4R antag cAMP: MC4R antagonists of cAMP signaling, primary screen, cell-based, TR-FRET, antagonist arm of biased-ligand search; Melanocortin receptor 4 (Homo sapiens), P32245; MC4R-expressing cells, MTII-stimulated cAMP, LANCE TR-FRET; inhibition, % at 6.5 µM; 0.48% of 360,000 active; AID 540295, 2011;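 active means inhibition above its plate's cutoff, the mean of tested wells on that plate plus 3 SD, cut at about 29% in these data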;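 further: 0% = Melanotan II alone and 100% = Melanotan II plus saturating MCL0020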
Target sequence (P32245 whole entry, looked up): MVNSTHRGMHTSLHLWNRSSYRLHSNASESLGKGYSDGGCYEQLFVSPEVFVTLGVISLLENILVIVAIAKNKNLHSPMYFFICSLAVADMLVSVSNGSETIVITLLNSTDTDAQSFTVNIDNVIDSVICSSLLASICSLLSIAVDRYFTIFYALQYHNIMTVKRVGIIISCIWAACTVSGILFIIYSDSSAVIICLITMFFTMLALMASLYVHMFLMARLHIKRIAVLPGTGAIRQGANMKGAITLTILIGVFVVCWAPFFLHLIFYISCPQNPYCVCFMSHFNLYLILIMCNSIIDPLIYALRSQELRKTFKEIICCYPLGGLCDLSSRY
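Assay system: U2OS-MC4R stable cell line; Also added: Melanotan II; Technique: Eu-cAMP/anti-cAMP TR-FRET, emission 671 nm; Times: 30-min compound, 1-h challenge, 1-h detection, room temperature.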
NTR1 ag: agonists of human NTR1, primary screen, imaging, U2OS cells, beta-arrestin-GFP, high content | Neurotensin receptor type 1 (Homo sapiens), P30989 | NTR1-U2OS beta-arrestin-GFP spot imaging, agonist mode | activation, % at 20 µM | 0.17% of 330,000 active | AID 493036, 2011;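 active means activation at or above 40% of the spot to cytoplasm intensity ratio, with at least 20 cells analyzed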;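 further: 0% = DMSO without peptide and 100% = 100 nM NTR1 peptide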
TAG inh: inhibitors of triacylglycerol accumulation, primary screen, cell-based, uHTS, fluorescence, H9c2; inhibition, % at 12.5 µM; H9c2 cells, Nile Red lipid (TAG) fluorescence; cells loaded with 200 µM oleic acid; AID 651582, 2012; 0.66% of 230,000 active;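 active means pattern-corrected inhibition of lipid staining of at least 50% with the nuclear-stain viability signal not falling by more than 50%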;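 further: 0% = DMSO wells and 100% = triacsin C control wells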
MC4R ag barr: MC4R agonists recruiting beta-arrestin, primary screen, cell-based, luminescence, agonist arm of biased-ligand search. AID 540308, 2011. activation, % at 8.9 µM. Melanocortin receptor 4 (Homo sapiens), P32245. U2OS MC4R beta-arrestin complementation; percent of melanotan II response, DMSO zero. 0.98% of 360,000 active;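 active means activation above a per-plate cutoff, the mean activation of sample wells on that plate plus 3 SD, cut at about 8% in these data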
TbMetRS confirm: T. brucei MetRS inhibitors, confirmation, biochemical, luminescence | inhibition, % at 11.9 µM | AID 624412, 2012 | 93% of 1,400 active | T. brucei MetRS enzyme, luminescence (ATP depletion) | shares compounds with Tb MetRS inh; in the data active means inhibition above about 7%
Jurkat tox: Jurkat T cell cytotoxicity, cytotoxicity control for T. brucei MetRS inhibitor project, luminescence, high throughput. shares compounds with Tb MetRS inh. inhibition, % at 8.3 µM. 12% of 1,400 active. Jurkat cells viability, ATP luminescence; in the data active means inhibition above about 15%;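 further: 0% = vehicle and 100% = reference inhibitor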
TbMetRS FP orth: T. brucei MetRS inhibitors, orthogonal assay for T. brucei MetRS inhibitor project, biochemical, fluorescence polarization. shares compounds with Tb MetRS inh. purified T. brucei MetRS. inhibition, % at 11.9 µM. 44% of 1,400 active; in the data active means inhibition above about 17%;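 further: 0% = vehicle wells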
The depositor's hits bear a star. Most compounds without a hit are left out; they make up all but 2.4% or so of the library.

COc1cccc(NC(=O)CCC2CCN(C(=O)C(OC)c3ccccc3)CC2)c1 (configuration not stated) was read as Tb MetRS inh 0, aDG glyco up 0, MC4R antag cAMP 4, TAG inh -23 and MC4R ag barr 0.
CCn1c(NCc2cc(OC)ccc2OC)nc2ccccc21 was read as Tb MetRS inh 9.8*, aDG glyco up 0, MC4R antag cAMP 4, NTR1 ag 0, TAG inh -23, MC4R ag barr -1, TbMetRS confirm 20*, Jurkat tox 2 and TbMetRS FP orth 4.
CCN(C(=O)CSc1nnc(-c2c[nH]c3ccccc23)o1)C1CCS(=O)(=O)C1 (configuration not stated) was read as Tb MetRS inh 7.3*, aDG glyco up 0, MC4R antag cAMP 8, NTR1 ag 0, TAG inh 3, MC4R ag barr -1, TbMetRS confirm 13*, Jurkat tox -4 and TbMetRS FP orth 12.
`CN1CCN(C(=O)c2ccc(COc3ccc(Cl)cc3Cl)cc2)CC1` gave Tb MetRS inh 9.9*, aDG glyco up 0, MC4R antag cAMP 2, NTR1 ag 0, MC4R ag barr -1, TbMetRS confirm 19*, Jurkat tox 8 and TbMetRS FP orth 2.
Screening O=C(COc1ccccc1)Nc1cccc(-c2nc3ccccc3[nH]2)c1 returned Tb MetRS inh 21*, aDG glyco up 0, MC4R antag cAMP 8, NTR1 ag 4, TAG inh 1, MC4R ag barr 1, TbMetRS confirm 43*, Jurkat tox 4 and TbMetRS FP orth 26*.
For COC(=O)C[C@H]1CC[C@H](NC(=O)Nc2ccccc2F)[C@@H](CO)O1 the results were Tb MetRS inh -1 and aDG glyco up 0.
For Cc1cccc(OCCCC(=O)Nc2ccc(Br)cc2)c1 the results were Tb MetRS inh 34*, aDG glyco up 0, MC4R antag cAMP -1, NTR1 ag 0, TAG inh 3, MC4R ag barr 1, TbMetRS confirm 45*, Jurkat tox 0 and TbMetRS FP orth 34*.
For CCN(CC)S(=O)(=O)c1cc(C(=O)N(C)CC(=O)Nc2ccc(Cl)cc2)ccc1Cl the results were Tb MetRS inh 43*, aDG glyco up 0, MC4R antag cAMP 4, NTR1 ag 0, MC4R ag barr -1, TbMetRS confirm 57*, Jurkat tox 1 and TbMetRS FP orth 24*.
For O=[N+]([O-])c1ccc(NCCNc2ccc(Cl)nn2)cc1 the results were Tb MetRS inh 11*, aDG glyco up 0, MC4R antag cAMP 13, NTR1 ag 0, TAG inh -64, MC4R ag barr -2, TbMetRS confirm 18*, Jurkat tox 3 and TbMetRS FP orth 5.
Screening C=CCNc1ncnc2c1[nH]c1ccc(Cl)cc12 returned Tb MetRS inh 51*, aDG glyco up 4, MC4R antag cAMP 6, NTR1 ag 4, TAG inh 0, MC4R ag barr 0, TbMetRS confirm 64*, Jurkat tox 18* and TbMetRS FP orth 38*.
`CC1(C(=O)Nc2ccc3[nH]ncc3c2)CCN1C(=O)C/C=C/c1ccccc1` (configuration not stated) gave Tb MetRS inh 1, aDG glyco up 0, MC4R antag cAMP 1, TAG inh -5 and MC4R ag barr -1.
`COC(=O)[C@@]12C[C@@H](CC(=O)NCc3ccc(C)o3)C(=O)N(Cc3ccc4c(c3)OCO4)C1=CCC(C)(C)C2` gave Tb MetRS inh 0 and aDG glyco up 0.
Cc1ccccc1-c1cnc(C(O)c2cccc(C)c2C)[nH]1 (configuration not stated) was read as Tb MetRS inh 0, aDG glyco up 0, MC4R antag cAMP 2, TAG inh -4 and MC4R ag barr 1.
`CN(C)CCCCOc1ccc(Br)cc1Cl` gave Tb MetRS inh 8.0*, aDG glyco up 0, MC4R antag cAMP -1, NTR1 ag -2, TAG inh 4, MC4R ag barr 0, TbMetRS confirm 21*, Jurkat tox 7 and TbMetRS FP orth 11.
`COc1ccc(N2CCN(CCCNC(=O)C(=O)c3c(C)[nH]c4ccccc34)CC2)cc1` gave Tb MetRS inh 5.9*, aDG glyco up 0, MC4R antag cAMP -6, NTR1 ag -1, MC4R ag barr 2, TbMetRS confirm 18*, Jurkat tox -2 and TbMetRS FP orth 8.
`CCCCn1nnnc1C(c1cc2ccccc2o1)N(C)Cc1ccccc1` (configuration not stated) gave Tb MetRS inh 0 and aDG glyco up 0.
Screening COc1ccccc1C(=O)COC(=O)c1c(-c2ccccc2)noc1C returned Tb MetRS inh 0, aDG glyco up 0, MC4R antag cAMP -9, NTR1 ag 5, TAG inh 3 and MC4R ag barr 1.
`S=c1[nH]nc(CCc2nc3ccccc3[nH]2)n1-c1cccc(Cl)c1` gave Tb MetRS inh 7.7*, aDG glyco up 0, MC4R antag cAMP 14, NTR1 ag -1, TAG inh -1, MC4R ag barr -1, TbMetRS confirm 14*, Jurkat tox -7 and TbMetRS FP orth 1.
`O=C(COC(=O)Cc1ccccc1F)Nc1ccc2[nH]c(=O)[nH]c2c1` gave Tb MetRS inh -1, aDG glyco up 0, MC4R antag cAMP 9, NTR1 ag 0, TAG inh -18 and MC4R ag barr -5.
CN(Cc1ccccc1)C(=O)C(=O)c1ccccc1 was read as Tb MetRS inh -1 and aDG glyco up 0.
